Screens as filed in PubChem.
Shown are actives, neighbours in structure and some others; about 1.7% of the full set was active somewhere.
Vif imaging: inhibitors of HIV Vif | HEK293T cells, Vif self-association by quenched fluorescence, imaging, 24 h | inhibition, % at 7.49 µM | 340,000 compounds, 0.35% hits | AID 602346; in the data active means inhibition above about 50%, passing the limit was not always enough; inconclusive means no clear call, values can overlap the other calls; inactive means below about 31%
Pemphigus Ab inh: inhibitors of pemphigus antibody binding to human desmoglein-3 | P32926 | DSG3-coupled beads, scFv-anti-DSG3-GFP binding, flow cytometry; active compounds read low | binding (percent of control), % at 10 µM | 310,000 compounds, 0.48% hits;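 active means binding more than 3 SD below its plate's average and above zero; inconclusive means below that plate limit but binding exactly zero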;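 further: hits lower antibody fragment binding to DSG3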
Target sequence (P32926 whole entry, looked up, the tested form may be a part): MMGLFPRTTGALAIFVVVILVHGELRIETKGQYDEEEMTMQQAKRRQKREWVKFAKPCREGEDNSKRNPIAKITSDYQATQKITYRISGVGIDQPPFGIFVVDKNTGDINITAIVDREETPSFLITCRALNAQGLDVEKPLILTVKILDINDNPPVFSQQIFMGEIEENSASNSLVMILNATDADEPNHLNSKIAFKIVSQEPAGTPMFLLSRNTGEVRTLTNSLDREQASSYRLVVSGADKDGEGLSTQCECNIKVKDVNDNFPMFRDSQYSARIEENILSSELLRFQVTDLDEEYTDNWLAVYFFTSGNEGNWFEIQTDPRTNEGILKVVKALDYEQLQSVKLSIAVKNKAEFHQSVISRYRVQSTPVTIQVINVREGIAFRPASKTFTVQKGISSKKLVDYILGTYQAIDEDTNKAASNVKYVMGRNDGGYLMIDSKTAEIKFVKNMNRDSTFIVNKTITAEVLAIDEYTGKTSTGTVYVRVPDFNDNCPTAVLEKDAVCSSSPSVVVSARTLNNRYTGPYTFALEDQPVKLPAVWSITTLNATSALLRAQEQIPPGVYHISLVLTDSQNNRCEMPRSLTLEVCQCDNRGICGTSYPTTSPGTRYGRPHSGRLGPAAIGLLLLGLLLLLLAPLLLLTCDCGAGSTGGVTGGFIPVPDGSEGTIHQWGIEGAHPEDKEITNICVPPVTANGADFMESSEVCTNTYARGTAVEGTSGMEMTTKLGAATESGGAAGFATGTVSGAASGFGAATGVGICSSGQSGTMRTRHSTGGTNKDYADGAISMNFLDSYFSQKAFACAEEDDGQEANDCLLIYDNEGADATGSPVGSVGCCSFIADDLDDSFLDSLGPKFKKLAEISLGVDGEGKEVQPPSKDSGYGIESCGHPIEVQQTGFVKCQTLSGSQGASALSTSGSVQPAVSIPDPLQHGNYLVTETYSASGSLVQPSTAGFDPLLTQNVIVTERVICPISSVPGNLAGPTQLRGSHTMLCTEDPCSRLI
T cell modulator: T cell immune modulators affecting CD8 T cell-vesicle binding; response (vesicle binding), % at 7 µM; 2C CD8+ T cell-vesicle binding, flow cytometry; active compounds read low; 330,000 compounds, 0.068% hits; AID 2052;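 active means response, share of CD8 T cells binding vesicles, and their 90th percentile fluorescence all below set limits, cut at about 80% in these data, passing the limit was not always enough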;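 further: values below 100% mean blocked vesicle binding to the CD8+ T cells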
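Test system: purified 2C TCR transgenic mouse naive CD8+ T cells. Probe or stimulus: QL9-peptide-loaded Drosophila micro-vesicles bearing Ld, ICAM-1 and B7-1. Incubation: binding step 1.5 h, 37 °C, antibody labelling 20 min, ice. Measured by: flow cytometry of vesicle-bound cells.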
Myeloid diff MLP: compounds promoting myeloid differentiation. ER-HoxA9 myeloid progenitors, lysozyme-GFP differentiation, flow cytometry. calls only at 10 µM. 360,000 compounds, 1% hits. AID 624256;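 active means normalized GFP-positive differentiation at or above the plate's own cutoff, the solvent-only control mean plus 3 SD; inconclusive means no clear call, values can overlap the other calls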;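 further: cells exposed to compound for four days before flow analysis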
Myeloid diff: promotes myeloid progenitor differentiation | AID 651706 | 2,300 compounds, 2% hits | shares compounds with Myeloid diff MLP | calls only | ER-HoxA9 myeloid progenitors, GFP/Mac1 double-positive flow;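 active means share of green or green-and-red cells above 9 and 9% in run 1 or 4 and 3% in run 2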
GFP autofluor: flagged as fluorescent in myeloid differentiation counter-screen; AID 651707; ER-HoxA9 myeloid progenitors, no estrogen, GFP autofluorescence flow cytometry; vehicle wells 0%, positive control 100%; shares compounds with Myeloid diff MLP; 2,300 compounds, 7.4% hits; fluorescence response, % (test concentration not listed);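 active means over 5% cells positive for green fluorescent reporter, or over 2% positive for both it and APC stain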
Numbers stand for hits; . = inactive; ? = inconclusive; / = not tested or not shown; + = active, no number.

SMILES	Vif imaging	Pemphigus Ab inh	T cell modulator	Myeloid diff MLP	Myeloid diff	GFP autofluor
Cc1cc(NCCCCCCCNc2cc(C)nc3cc([N+](=O)[O-])ccc23)c2ccc([N+](=O)[O-])cc2n1	.	.	/	.	/	/
CN(C)c1cccc(Nc2ccc(-c3ccc(OC(F)(F)F)cc3)cn2)c1	.	/	/	+	.	.
CC(=O)c1ccc(C(=O)Nc2ccc(N3CCOCC3)cc2)cc1	.	.	.	.	/	/
COc1ccc(CN(C(=O)c2ccco2)c2ccc(C)c(C)c2)cc1	.	.	.	+	.	.
O=C(Cc1ccccc1)Nc1ccc(N2CCCC2)cc1	.	.	.	.	/	/
CCN1CCN(c2ccc(S(=O)(=O)N3CCCCC3)cc2NC(=O)c2ccc([N+](=O)[O-])o2)CC1	.	.	.	.	.	.
Cc1ccccc1NCc1nc2ccccc2n1C	.	.	.	.	/	/
COc1ccccc1C(=O)Nc1nnc(C)s1	.	.	.	.	/	/
Cc1ccc(S(=O)(=O)Nc2c(C)cc([N+](=O)[O-])cc2C)cc1	.	/	/	.	/	/
COc1ccc(Cc2c(-c3cccc(Br)c3)nc3c(C)cc(Br)cn23)c(C)c1	/	/	/	.	/	/
Oc1ccc2ccccc2c1C=Nc1ccccc1Br	.	.	.	.	.	.
CCCOc1ccc([C@@H]2C3CN(C(=O)OCC)CC=C3C(C#N)=C(N)C2(C#N)C#N)cc1OC (some centres not stated)	.	.	.	+	.	.
O=C(Nc1cccc(NC(=O)c2nccc3ccccc23)c1)c1ccco1	.	.	.	+	.	.
CCCCn1c2nc3ccccc3nc2c2c(=O)n(CCC(C)C)cnc21	.	.	.	.	/	/
O=C1OC(/C(=C\Nc2cc(Cl)ccc2O)[N+](=O)[O-])c2ccccc21 (configuration not stated)	.	.	.	.	.	.
O=C(O)C(c1ccccc1)N1C(=O)/C(=C\c2ccc(-c3ccc(Br)cc3)o2)SC1=S (configuration not stated)	.	.	/	+	.	26.1
C[C@H]1CN([C@@H](C)CO)C(=O)CCCn2nncc2CO[C@H]1CN(C)S(=O)(=O)c1ccc2c(c1)OCCCO2	.	/	/	.	.	.
Cc1ccc(NC(=O)CN(C)C(=O)c2cc(-c3ccco3)nc3ccccc23)cc1	.	.	.	.	.	.
Cc1nc2ccc(C(=O)N3c4ccccc4N=C(c4ccc(C(F)(F)F)cc4)C3C(=O)NC(C)(C)C)cc2[nH]1 (configuration not stated)	/	/	/	.	/	/
Cc1occc1-c1nnc(SCC(=O)c2c[nH]c3ccccc23)n1C	.	.	.	.	/	/
COc1ccc(S(=O)(=O)N2CCOCC2)cc1NC(=O)CCNC(=O)c1ccc([N+](=O)[O-])cc1	.	/	.	.	/	/
CCCCn1c2c(c(=N)c3c1CCC3)CCC2	.	.	.	.	.	.
O=c1oc2c3c4c(cc2c(C(F)(F)F)c1CCN1CCOCC1)CCCN4CCC3	.	.	.	+	.	.
CSc1nc2ccc(NC(=O)c3ccco3)cc2s1	.	.	.	.	/	/
Cc1ccc(S(=O)(=O)N(CC(=O)N(C)C)c2cccc([N+](=O)[O-])c2)cc1	.	.	.	+	.	.
SMILES	Vif imaging	Pemphigus Ab inh	T cell modulator	Myeloid diff MLP	Myeloid diff	GFP autofluor
OC(CNc1ccccc1)COc1ccc(OCC(O)CNc2ccccc2)cc1 (configuration not stated)	.	.	.	+	.	.
CC(C)C[C@@H]1COc2cc(N3CCC[C@H]3CO)ccc2S(=O)(=O)N1	/	/	/	.	/	/
CCCCCCn1c(=O)n2n(c1=O)[C@@H]1CN(S(=O)(=O)c3ccc(C)cc3)C[C@]1(O)[C@@H](OC(=O)NCc1ccc(OC)c(OC)c1)C2	.	.	/	.	/	/
COc1ccc(-c2cc(C(=O)OCC(=O)N3CCOCC3)c3ccccc3n2)cc1	.	.	.	.	/	/
O=C1S/C(=C\c2ccc(N3CCOCC3)o2)C(=O)N1c1ccccc1	.	.	.	+	.	9.6
CCN(CC)C(=O)CSc1nnc([C@@H](NC(=O)OC(C)(C)C)C(C)C)o1	.	.	.	.	.	.
C[C@H](CO)N1C[C@H](C)[C@H](CN(C)S(=O)(=O)c2ccc3c(c2)OCCCO3)OCc2cnnn2CCCC1=O	.	/	/	.	/	/
CCOC(=O)C1(C)CCCCCN1C(=O)c1ccc(OC)cc1 (configuration not stated)	.	/	/	.	/	/
COc1ccc(Cc2c(-c3ccc(F)cc3)nc3c(C)cc(Br)cn23)c(C)c1	/	/	/	.	/	/
Nc1cccc(C#Cc2ccc3c(c2)C(=O)/C(=C/c2ccsc2)O3)c1	.	.	.	.	.	.
CCCC(=O)Nc1nc2ccc(NC(=O)c3ccc(Br)o3)cc2s1	.	/	.	+	.	.
CCc1ccc2[nH]c3nc(N/N=C/c4ccc(O)cc4O)nnc3c2c1	.	.	.	.	/	/
CCCc1ccc(OCc2ccc(C(=O)NN)o2)c(OC)c1	.	.	.	+	.	.
C[C@]1(C(=O)NCCCNc2ncc(C(F)(F)F)cc2Cl)C=C[C@@H](Cc2ccccc2)N1C(=O)c1ccccc1	.	.	/	.	.	.
Oc1ccc(N2CCN(c3nnnn3-c3ccccc3)CC2)cc1	.	.	.	+	.	.
CCc1cccc(CC)c1NC(=O)NC1CCCCC1	.	.	.	+	.	.
Cc1cccc(C)c1-n1c(C)nn(-c2ncc(C(F)(F)F)cc2Cl)c1=O	.	.	.	.	.	.
CC(C)c1cc(=O)oc2c3c4c(cc12)CCCN4CCC3	.	.	.	.	/	/
CC(=O)O[C@]1(C(C)=O)CC[C@H]2[C@@H]3C=C(Cl)C4=CC(=O)CC[C@]4(C)[C@H]3CC[C@@]21C	.	.	.	.	.	.
O=C(c1ccccc1Cl)N1CCC(O)(c2cccnc2)CC1	.	.	.	.	/	/
CCCc1nc2ccc(C(=O)OC)cn2c1Cc1cccc(F)c1	/	/	/	.	/	/
CC(=O)N1N=C(c2ccc(Cl)cc2)OC1c1ccc(C(C)C)cc1 (configuration not stated)	/	.	.	.	.	.
CCn1c(-c2ccc(F)cc2)n[nH]c1=S	.	/	.	.	.	.
CCNC(=S)N(CCc1c(C)[nH]c2ccccc12)Cc1cc(OC)c(OC)c(OC)c1	.	.	.	.	.	.
NNc1nc2cccnc2n(CCNc2ncc(C(F)(F)F)cc2Cl)c1=O	.	.	.	.	.	.
SMILES	Vif imaging	Pemphigus Ab inh	T cell modulator	Myeloid diff MLP	Myeloid diff	GFP autofluor
CCOC(=O)c1ccc(-c2ccc(N3C(c4ccsc4)=Cc4ccc(F)cc4C3c3c[nH]c4ccc(C#N)cc34)cc2)cc1F (configuration not stated)	/	/	/	.	/	/
COC(=O)c1cccc(C#CC(NP(=O)(c2ccccc2)c2ccccc2)c2ccccc2)c1 (configuration not stated)	.	.	.	.	.	.
CCOc1ccc(C(=O)N2CCC(C(=O)c3ccc4c(c3)OCCO4)CC2)cc1	.	.	/	.	.	.
CC(C)(C)NC(=O)COc1ccc(CNCc2cccnc2)cc1	.	.	.	.	/	/
CC1(C(=O)NCc2cccc(C(F)(F)F)c2)CCN1C1Cc2ccccc2C1 (configuration not stated)	.	/	/	.	/	/
COc1ccc(CNC(=O)C2=CC(c3ccc(OC)c(OC)c3)=NS(=O)(=O)N2C)cc1	/	.	.	.	/	/
CC(=O)Nc1ccc(CC(=O)NCCC(c2ccccc2)c2ccccc2)cc1	.	.	.	+	.	.
Cc1cc(C)cc(C(=O)/C=C2\NC(=O)CS2)c1	.	.	.	.	.	.
